{"source": "paper PMC3616288", "about": "(The EMBO Journal, 2013)", "key": {"α‐COP": {"target": "T1, α‐COP (Schizosaccharomyces pombe, UniProt Q96WV5, F197K/I192K/L181K/L185K/L196K)", "T1 sequence (Q96WV5 1-327 L181K/L185K/I192K/L196K/F197K)": "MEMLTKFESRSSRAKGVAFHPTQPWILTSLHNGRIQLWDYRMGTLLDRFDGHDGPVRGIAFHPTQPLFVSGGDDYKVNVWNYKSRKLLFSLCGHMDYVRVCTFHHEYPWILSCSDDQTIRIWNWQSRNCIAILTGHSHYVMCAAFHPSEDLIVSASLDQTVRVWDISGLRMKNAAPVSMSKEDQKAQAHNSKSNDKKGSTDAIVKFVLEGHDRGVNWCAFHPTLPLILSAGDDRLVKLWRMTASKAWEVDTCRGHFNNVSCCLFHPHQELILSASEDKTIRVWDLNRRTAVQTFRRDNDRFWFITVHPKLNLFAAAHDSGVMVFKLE", "assay": "Isothermal calorimetry", "assay_type": "binding, S. pombe", "conditions": "from ITC Kd values for α‐COP and β′‐COP", "summary_of_the_method": "(§1)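 Synthetic peptides and protein were dialysed overnight into the same 20 mM Tris–HCl pH 7.5, 150 mM NaCl. α-COP target: quintuple-mutant S. pombe α-COP(1–327), His-Smt3-tagged, E. coli-expressed, tag cleaved. β′-COP target: S. cerevisiae β′-COP(1–814)/α-COP C-terminal fragment dimer from Hi-5 insect cells. Ratios are taken from the Kd values.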"}, "β′‐COP": {"target": "T2, β′‐COP (Saccharomyces cerevisiae, UniProt P41811)", "T2 sequence (P41811 1-814)": "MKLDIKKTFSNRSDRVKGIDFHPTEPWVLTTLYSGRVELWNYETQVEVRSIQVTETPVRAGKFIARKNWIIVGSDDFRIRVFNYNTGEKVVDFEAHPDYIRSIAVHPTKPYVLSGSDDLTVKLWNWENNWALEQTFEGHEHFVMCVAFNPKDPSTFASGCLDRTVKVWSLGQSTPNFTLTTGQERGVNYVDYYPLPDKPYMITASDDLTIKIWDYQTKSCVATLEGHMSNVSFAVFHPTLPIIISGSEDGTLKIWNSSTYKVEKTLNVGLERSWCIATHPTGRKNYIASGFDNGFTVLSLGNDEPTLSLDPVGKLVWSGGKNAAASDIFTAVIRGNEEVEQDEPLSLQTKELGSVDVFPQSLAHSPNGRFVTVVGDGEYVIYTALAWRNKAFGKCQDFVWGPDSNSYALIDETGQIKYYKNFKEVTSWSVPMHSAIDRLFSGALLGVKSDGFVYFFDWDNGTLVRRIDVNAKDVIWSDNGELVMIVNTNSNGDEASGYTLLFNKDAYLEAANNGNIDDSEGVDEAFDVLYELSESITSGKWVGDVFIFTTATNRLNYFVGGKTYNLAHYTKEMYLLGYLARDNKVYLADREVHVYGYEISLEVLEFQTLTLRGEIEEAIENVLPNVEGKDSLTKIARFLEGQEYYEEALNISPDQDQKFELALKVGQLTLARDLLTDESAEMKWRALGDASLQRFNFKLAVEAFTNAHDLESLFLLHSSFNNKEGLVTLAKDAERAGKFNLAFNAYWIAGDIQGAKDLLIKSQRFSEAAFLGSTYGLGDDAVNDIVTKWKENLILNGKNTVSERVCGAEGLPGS", "T2 sequence (P53622 642-818 partner limits assumed)": "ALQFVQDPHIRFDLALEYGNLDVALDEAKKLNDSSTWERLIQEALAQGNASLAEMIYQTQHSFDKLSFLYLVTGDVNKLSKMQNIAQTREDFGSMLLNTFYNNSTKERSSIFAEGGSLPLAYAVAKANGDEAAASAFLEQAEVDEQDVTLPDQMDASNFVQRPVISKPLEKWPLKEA", "assay": "Isothermal calorimetry", "assay_type": "binding, S. cerevisiae", "conditions": "ITC; relative to TFKKTN (yWbp1) peptide", "summary_of_the_method": "as §1"}, "[1]": {"target": "S. cerevisiae β′-COP(1–814)/α-COP(642–818) dimer (S. cerevisiae) (UniProt P41811)", "assay": "ITC"}, "[2]": {"target": "T3, S. cerevisiae β′-COP N-terminal β-propeller domain (residues 1–301) (S. cerevisiae, UniProt P41811 1-301)", "T3 sequence (looked up)": "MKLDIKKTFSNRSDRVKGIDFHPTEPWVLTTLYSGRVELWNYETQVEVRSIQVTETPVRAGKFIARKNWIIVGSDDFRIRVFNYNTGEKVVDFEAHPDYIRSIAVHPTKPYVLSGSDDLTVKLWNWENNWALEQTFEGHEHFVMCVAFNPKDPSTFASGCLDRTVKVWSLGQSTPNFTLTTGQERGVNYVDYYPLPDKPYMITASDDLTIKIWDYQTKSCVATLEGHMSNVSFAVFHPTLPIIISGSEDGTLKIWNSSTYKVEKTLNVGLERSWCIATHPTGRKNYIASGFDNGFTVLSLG", "assay": "crystal structure"}, "[3]": {"target": "T4, S. cerevisiae β′-COP(1–814)/α-COP(642–818) dimer (S. cerevisiae, UniProt P41811 1-814; P53622 642-818)", "T4 sequence (looked up) 1": "T2 sequence (P41811 1-814)", "T4 sequence (looked up) 2": "T2 sequence (P53622 642-818 partner limits assumed)", "assay": "ITC"}, "[4]": {"target": "T4, S. cerevisiae …", "assay": "pull-down"}, "[5]": {"target": "T5, S. cerevisiae α-COP(1–818)/β′-COP(651–814) dimer (S. cerevisiae, UniProt P53622 1-818; P41811 651-814)", "T5 sequence (looked up) 1": "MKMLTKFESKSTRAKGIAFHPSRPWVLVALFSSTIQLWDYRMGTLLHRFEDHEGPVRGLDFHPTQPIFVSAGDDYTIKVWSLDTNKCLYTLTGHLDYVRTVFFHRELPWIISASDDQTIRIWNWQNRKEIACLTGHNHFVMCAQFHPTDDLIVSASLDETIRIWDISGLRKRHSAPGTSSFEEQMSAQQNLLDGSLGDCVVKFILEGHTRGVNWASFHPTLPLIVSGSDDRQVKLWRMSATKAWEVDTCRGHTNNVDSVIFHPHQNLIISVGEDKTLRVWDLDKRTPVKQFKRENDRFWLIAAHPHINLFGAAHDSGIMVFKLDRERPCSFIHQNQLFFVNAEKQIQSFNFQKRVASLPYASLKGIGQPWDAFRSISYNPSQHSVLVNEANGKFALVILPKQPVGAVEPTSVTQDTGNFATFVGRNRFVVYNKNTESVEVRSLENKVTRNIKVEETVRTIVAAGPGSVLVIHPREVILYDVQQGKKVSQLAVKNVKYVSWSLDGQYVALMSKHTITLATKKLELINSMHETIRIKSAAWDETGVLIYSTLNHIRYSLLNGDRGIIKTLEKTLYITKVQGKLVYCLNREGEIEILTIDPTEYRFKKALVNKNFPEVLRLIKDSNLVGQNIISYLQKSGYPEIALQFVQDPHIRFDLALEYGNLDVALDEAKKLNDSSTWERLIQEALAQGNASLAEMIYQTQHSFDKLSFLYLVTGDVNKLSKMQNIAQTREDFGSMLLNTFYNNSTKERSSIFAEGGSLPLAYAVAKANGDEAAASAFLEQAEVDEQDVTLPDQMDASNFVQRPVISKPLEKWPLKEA", "T5 sequence (looked up) 2": "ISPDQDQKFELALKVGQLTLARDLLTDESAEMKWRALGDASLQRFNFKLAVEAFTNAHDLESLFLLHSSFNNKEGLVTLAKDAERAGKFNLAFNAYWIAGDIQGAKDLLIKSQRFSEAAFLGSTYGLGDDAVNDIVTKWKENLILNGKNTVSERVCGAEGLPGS", "assay": "pull-down"}}, "data": [{"molecule": "TFKKSN", "values": [{"measurement": "ratio of affinities of α‐COP and β′‐COP: factor by which the motif favours α‐COP", "setting": "α‐COP", "value": 2.2}, {"measurement": "binds more tightly than KKTN to β′‐COP by a factor", "setting": "β′‐COP", "value": 1.8, "unit": "fold"}]}, {"molecule": "yeast Wbp1 variant peptide TFKKSN", "values": [{"measurement": "fold tighter binding than KKTN", "setting": "[1]", "value": 1.8, "unit": "fold"}]}, {"molecule": "AEKSHQE", "note": "[Insig-2 peptide AEKSHQE]", "values": [{"measurement": "binding result", "setting": "[2]", "value": "binds"}, {"measurement": "binding result", "setting": "[3]", "value": "binds"}]}, {"molecule": "EKEKSD", "note": "[human Wbp1 (OST48) peptide EKEKSD]", "values": [{"measurement": "Kd", "setting": "[3]", "value": 3.4, "unit": "µM"}]}, {"molecule": "RIRQEIIKTKLL (domain or fragment, yeast, UniProt P43555 434-445, looked up)", "note": "[GST fused to the cytoplasmic region of Emp47p (KxKxx motif)]", "values": [{"measurement": "binding result", "setting": "[4]", "value": "binds"}, {"measurement": "binding result", "setting": "[5]", "value": "binds"}]}, {"molecule": "TFKKTN", "note": "[yeast Wbp1 peptide TFKKTN]", "values": [{"measurement": "Kd", "setting": "[3]", "value": 171, "unit": "µM"}]}, {"molecule": "IKTKLL", "note": "[Emp47p peptide IKTKLL]", "values": [{"measurement": "Kd", "setting": "[3]", "value": 22.5, "unit": "µM"}]}, {"molecule": "FEAKKLV", "note": "[p25 peptide FEAKKLV]", "values": [{"measurement": "Kd", "setting": "[3]", "value": 27.7, "unit": "µM"}]}, {"molecule": "PEKPHSD", "note": "[Insig-1 peptide PEKPHSD]", "values": [{"measurement": "binding result", "setting": "[2]", "value": "binds"}, {"measurement": "binding result", "setting": "[3]", "value": "binds"}]}, {"molecule": "FEKVHVQ", "note": "[porcine epidemic diarrhoea virus spike protein peptide FEKVHVQ]", "values": [{"measurement": "binding result", "setting": "[2]", "value": "binds"}]}, {"molecule": "KYKSRRSFIDEKKMP (domain or fragment, adenovirus, UniProt P68978 145-159, looked up)", "note": "[GST fused to the cytoplasmic region of adenoviral E19 protein (KKxx motif)]", "values": [{"measurement": "binding result", "setting": "[4]", "value": "binds"}, {"measurement": "binding result", "setting": "[5]", "value": "binds"}]}, {"molecule": "RRSFIDEKKMP", "note": "[adenoviral E19 protein peptide RRSFIDEKKMP]", "values": [{"measurement": "Kd", "setting": "[3]", "value": 49, "unit": "µM"}]}, {"molecule": "RHLKSFFEAKKLV (domain or fragment, UniProt Q9BVK6 223-235, looked up)", "note": "[GST fused to the cytoplasmic region of p25 (KKxx motif)]", "values": [{"measurement": "binding result", "setting": "[4]", "value": "binds"}, {"measurement": "binding result", "setting": "[5]", "value": "binds"}]}, {"molecule": "GARKLD", "note": "[Scyl1 peptide GARKLD]", "values": [{"measurement": "Kd", "setting": "[3]", "value": 20.4, "unit": "µM"}]}]}
